This note sets out measurements from ChEMBL document CHEMBL1143257, “Structure-activity relationships of novel HIV-1 protease inhibitors containing the 3-amino-2-chlorobenzoyl-allophenylnorstatine structure” (Bioorg Med Chem, 2008).

Broadly, the EC50 is the midpoint of the concentration-response curve. As usually defined, the Ki is the equilibrium dissociation constant of an inhibitor or competing ligand from its target. A higher Ki goes with a looser hold on the target.

The nature of data set [1]: Metabolic stability in human liver microsomes assessed as compound remaining at 5 uM in presence of UDPGA by RP-HPLC. The class given is ADME, Microsome. The conditions noted are these: read-out: Stability. In outline:
(§1)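 Test drug at 5 µM incubated with liver microsomes (0.5 mg/ml) plus cofactor (1 mM NADPH or 5 mM UDPGA) at 37 °C for 30 min. Residual drug measured by RP-HPLC. Values are the mean percent remaining of duplicates.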
(In general: Microsomes from liver hold many membrane-bound enzymes, among them those of drug oxidation.)

In data set [2] the test system is Human immunodeficiency virus 1. Nature of the data set: Antiviral activity against HIV1 3B. The class given is functional, organism-based. The conditions noted are these: Human immunodeficiency virus 1, 3B.
The subject of data set [3] is Human immunodeficiency virus 1. Nature of the data set: Antiviral activity against HIV1 3B in presence of 50% human serum. The class given is functional, organism-based. To be noted: Human immunodeficiency virus 1, 3B.
A short description of data set [4]: Metabolic stability in human liver microsomes assessed as compound remaining at 5 uM in presence of NADPH by RP-HPLC. The class given is ADME, Microsome. To be noted: read-out: Stability. An outline of the steps: as §1
In the next data set the target is Protease (Human immunodeficiency virus 1, UniProt Q9YQ12). Nature of the data set: Inhibition of HIV1 protease.
Sequence of Protease (Q9YQ12 whole entry): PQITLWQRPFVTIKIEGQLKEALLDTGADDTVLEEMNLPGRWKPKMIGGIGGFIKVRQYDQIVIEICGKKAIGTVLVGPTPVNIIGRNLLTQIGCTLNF

For the molecule `CCOc1ccc(C[C@H](NC(=O)c2cccc(N)c2Cl)[C@H](O)C(=O)N2CSC(C)(C)[C@H]2C(=O)NCc2c(C)cccc2C)cc1`, the figures for the remaining at 5 µM in data set [1] and in data set [4] were more than 95% and 54%, respectively. Further, the EC50 came out at 20 nM in data set [2] and 66 nM in data set [3]. Further, the inhibitory constant (Ki) on Protease is 0.152 nM.

In the case of `COc1cccc(C[C@H](NC(=O)c2cccc(N)c2Cl)[C@H](O)C(=O)N2CSC(C)(C)[C@H]2C(=O)NCc2ccccc2C)c1`, the remaining at 5 µM in data set [1] worked out at 93%; in data set [4], 66%. In addition, the EC50 in data set [2] is 21 nM; in data set [3] it was 138 nM. For the same molecule, at Protease, the Ki came to 0.255 nM.

Turning to `Cc1ccccc1CNC(=O)[C@H]1N(C(=O)[C@@H](O)[C@H](Cc2ccc3c(c2)OCO3)NC(=O)c2cccc(N)c2Cl)CSC1(C)C`, the values for the remaining at 5 µM in data set [1] and in data set [4] were more than 95% and 74%, respectively. The concentration for a half-maximal effect (EC50) was 20 nM in data set [2] and 77 nM in data set [3]. The Ki on Protease amounted to 0.163 nM.

`CCOc1ccc(C[C@H](NC(=O)c2cccc(N)c2Cl)[C@H](O)C(=O)N2CSC(C)(C)[C@H]2C(=O)NCc2ccccc2C)cc1`: the results for the remaining at 5 µM in data set [1] and in data set [4] were 89% and 65%, respectively. Further, the 50% effective concentration (EC50) in data set [2] was determined as 6 nM; in data set [3] it was 35 nM. In addition, the affinity on Protease, expressed as Ki, was 0.31 nM.

For the molecule `COc1ccc(C[C@H](NC(=O)c2cccc(N)c2Cl)[C@H](O)C(=O)N2CSC(C)(C)[C@H]2C(=O)NCc2ccccc2C)cc1`, the remaining at 5 µM was more than 95% in data set [1] and 60% in data set [4]. Also, the EC50 stood at 18 nM in data set [2] and 88 nM in data set [3]. At Protease, this molecule returned a Ki of 0.311 nM.

On to `Cc1cccc(C)c1CNC(=O)[C@H]1N(C(=O)[C@@H](O)[C@H](Cc2ccc3c(c2)OCO3)NC(=O)c2cccc(N)c2Cl)CSC1(C)C`, for which the remaining at 5 µM in data set [1] was more than 95%; in data set [4], 53%. In addition, the figures for the EC50 in data set [2] and in data set [3] were 17 nM and 20 nM, respectively. For the same molecule, the Ki at Protease worked out at 0.07 nM.

With `Cc1ccccc1CNC(=O)[C@H]1N(C(=O)[C@@H](O)[C@H](Cc2ccccc2)NC(=O)c2cccc(N)c2Cl)CSC1(C)C`, the remaining at 5 µM in data set [1] is more than 95%; in data set [4] it was 46%. Also, the half-maximal effective concentration (EC50) in data set [2] was determined as 77 nM; in data set [3], 165 nM. On Protease, this molecule registered an inhibition constant Ki of 0.353 nM.

`COc1ccc(C[C@H](NC(=O)c2cccc(N)c2Cl)[C@H](O)C(=O)N2CCC(C)(C)[C@H]2C(=O)NCc2c(C)cccc2C)cc1`: the remaining at 5 µM was more than 95% in data set [1] and 63% in data set [4]. In addition, the values for the concentration giving a half-maximal response (EC50) in data set [2] and in data set [3] were 40 nM and 80 nM, respectively. For the same molecule, the affinity on Protease corresponds to a Ki of 0.804 nM.

For the molecule `COc1ccc(C[C@H](NC(=O)c2cccc(N)c2Cl)[C@H](O)C(=O)N2CSC(C)(C)[C@H]2C(=O)NCc2c(C)cccc2C)cc1`, the remaining at 5 µM in data set [1] was more than 95%; in data set [4], 58%. Also, the EC50 in data set [2] was found to be 24 nM; in data set [3], 14 nM. At Protease, this molecule showed a Ki of 0.138 nM.

For the molecule `CCOc1ccc(C[C@H](NC(=O)c2cccc(N)c2Cl)[C@H](O)C(=O)N2CCC(C)(C)[C@H]2C(=O)NCc2c(C)cccc2C)cc1`, the values for the remaining at 5 µM in data set [1] and in data set [4] were more than 95% and 53%, respectively. In addition, the EC50 in data set [2] was 63 nM; in data set [3], 270 nM. The molecule also came in with a Ki on Protease of 0.861 nM.
